The source of these data is ChEMBL document CHEMBL1129534, “Antitumor agents. 163. Three-dimensional quantitative structure-activity relationship study of 4'-O-demethylepipodophyllotoxin analogs using the modified CoMFA/q2-GRS approach” (J Med Chem, 1996).

This assay concerns the target DNA topoisomerase II (Homo sapiens) (UniProt P11388+Q02880). In words: Compound tested for ability to form a cellular covalent topoisomerase II-DNA complex. In kind it is functional. The essentials:
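Read-out is intracellular covalent topoisomerase II–DNA complex formation, scored as the percentage of cellular protein–DNA complex formed (PCPDCF). For CoMFA modelling the values were transformed to ln(PCPDCF + 1).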

Each structure is given as a SMILES string. “And” between values parts separate entries of the source, which are not always exact repeats. Equal entries are not always repeated.

As to `COc1cc([C@@H]2c3cc4c(cc3[C@@H](NCc3cccc(C#N)c3)[C@H]3COC(=O)[C@H]23)OCO4)cc(OC)c1O`, the Protein-DNA complex formation was found to be 225%.

With `COc1cc([C@@H]2c3cc4c(cc3[C@@H](NC(=O)c3ccc(C#N)cc3)[C@H]3COC(=O)[C@H]23)OCO4)cc(OC)c1O`, the Protein-DNA complex formation is 159%.

As for `COc1cc([C@@H]2c3cc4c(cc3[C@@H](O[C@@H]3O[C@@H]5CO[C@@H](C)O[C@H]5[C@H](O)[C@H]3O)[C@H]3COC(=O)[C@H]23)OCO4)cc(OC)c1O`, the Protein-DNA complex formation came to 100%.

Regarding `COc1cc([C@@H]2c3cc4c(cc3[C@@H](Nc3cccc(Br)c3)[C@H]3COC(=O)[C@H]23)OCO4)cc(OC)c1O`, the Protein-DNA complex formation was 62%.

Molecule `COc1cc([C@@H]2c3cc4c(cc3[C@@H](NC(=O)c3ccc(F)cc3)[C@H]3COC(=O)[C@H]23)OCO4)cc(OC)c1O` showed a Protein-DNA complex formation of 117%.

As for `COc1cc([C@@H]2c3cc4c(cc3[C@@H](Nc3cccc([N+](=O)[O-])c3)[C@H]3COC(=O)[C@H]23)OCO4)cc(OC)c1O`, the Protein-DNA complex formation was 230%.

For `COc1cc([C@@H]2c3cc4c(cc3[C@@H](NCCCN(C)C)[C@H]3COC(=O)[C@H]23)OCO4)cc(OC)c1O`, the Protein-DNA complex formation is 186% and 179%.

`COc1cc([C@@H]2c3cc4c(cc3[C@@H](NC(=O)c3ccc([N+](=O)[O-])cc3)[C@H]3COC(=O)[C@H]23)OCO4)cc(OC)c1O`: the Protein-DNA complex formation is 160%.

Regarding `COc1cc([C@@H]2c3cc4c(cc3[C@@H](Nc3ccc(N)cc3)[C@H]3COC(=O)[C@H]23)OCO4)cc(OC)c1O`, the Protein-DNA complex formation was 330%.

Molecule `COc1cc([C@@H]2c3cc4c(cc3[C@@H](NC(=O)c3cccc([N+](=O)[O-])c3)[C@H]3COC(=O)[C@H]23)OCO4)cc(OC)c1O` had a Protein-DNA complex formation of 86%.

As for `COC(=O)c1cccc(N[C@@H]2c3cc4c(cc3[C@@H](c3cc(OC)c(O)c(OC)c3)[C@H]3C(=O)OC[C@@H]32)OCO4)c1`, the Protein-DNA complex formation turned out to be 249%.

The molecule `COc1cccc(N[C@@H]2c3cc4c(cc3[C@@H](c3cc(OC)c(O)c(OC)c3)[C@H]3C(=O)OC[C@@H]32)OCO4)c1` came in with a Protein-DNA complex formation of 104%.

As for `COc1cc([C@@H]2c3cc4c(cc3[C@@H](NCc3ccc(F)cc3)[C@H]3COC(=O)[C@H]23)OCO4)cc(OC)c1O`, the Protein-DNA complex formation was found to be 169%.

As for `CCOC(=O)CC[C@H](NC(=O)c1ccc(N[C@@H]2c3cc4c(cc3[C@@H](c3cc(OC)c(O)c(OC)c3)[C@H]3C(=O)OC[C@@H]32)OCO4)cc1)C(=O)OCC`, the Protein-DNA complex formation was determined as 83%.

In turn, `COc1cc([C@@H]2c3cc4c(cc3[C@@H](Nc3ccccc3Cl)[C@H]3COC(=O)[C@H]23)OCO4)cc(OC)c1O` came in with a Protein-DNA complex formation of 32%.

As to `COc1cc([C@@H]2c3cc4c(cc3[C@@H](Nc3ccc(Cl)cc3)[C@H]3COC(=O)[C@H]23)OCO4)cc(OC)c1O`, the Protein-DNA complex formation was 99%.

In turn, `COc1cc([C@@H]2c3cc4c(cc3[C@@H](Nc3ccc(O)cc3)[C@H]3COC(=O)[C@H]23)OCO4)cc(OC)c1O` came in with a Protein-DNA complex formation of 211%.

`COc1cc([C@@H]2c3cc4c(cc3[C@@H](NCc3ccccc3F)[C@H]3COC(=O)[C@H]23)OCO4)cc(OC)c1O` yielded a Protein-DNA complex formation of 126%.

Molecule `COCCN[C@@H]1c2cc3c(cc2[C@@H](c2cc(OC)c(O)c(OC)c2)[C@H]2C(=O)OC[C@@H]21)OCO3` gave a Protein-DNA complex formation of 111%.

`COc1cc([C@@H]2c3cc4c(cc3[C@@H](NCc3ccc(C(F)(F)F)cc3)[C@H]3COC(=O)[C@H]23)OCO4)cc(OC)c1O` had a Protein-DNA complex formation of 99%.

As to `COc1cc([C@@H]2c3cc4c(cc3[C@@H](NCCN3CCCCC3)[C@H]3COC(=O)[C@H]23)OCO4)cc(OC)c1O`, the Protein-DNA complex formation was 183% and 190%.

In turn, `COc1cc([C@@H]2c3cc4c(cc3[C@@H](Nc3ccc(C#N)cc3)[C@H]3COC(=O)[C@H]23)OCO4)cc(OC)c1O` displayed a Protein-DNA complex formation of 211%.

`COc1cc([C@@H]2c3cc4c(cc3[C@@H](Sc3ccc(O)cc3)[C@H]3COC(=O)[C@H]23)OCO4)cc(OC)c1O`: the Protein-DNA complex formation was 10%.

`COc1cc([C@@H]2c3cc4c(cc3[C@@H](Nc3ccc5c(c3)OCO5)[C@H]3COC(=O)[C@H]23)OCO4)cc(OC)c1O` showed a Protein-DNA complex formation of 164%.

Consider `COc1cc([C@@H]2c3cc4c(cc3[C@@H](NCc3cccc(N)c3)[C@H]3COC(=O)[C@H]23)OCO4)cc(OC)c1O`, for which the Protein-DNA complex formation amounted to 191%.

With `COc1cc([C@@H]2c3cc4c(cc3[C@@H](Nc3ccccc3)[C@H]3COC(=O)[C@H]23)OCO4)cc(OC)c1O`, the Protein-DNA complex formation is 243%.

In turn, `COc1cc([C@@H]2c3cc4c(cc3[C@@H](NC(=O)c3ccc(OC(C)=O)cc3)[C@H]3COC(=O)[C@H]23)OCO4)cc(OC)c1O` registered a Protein-DNA complex formation of 137%.

The molecule `COc1cc([C@@H]2c3cc4c(cc3[C@@H](Nc3cccc(C#N)c3)[C@H]3COC(=O)[C@H]23)OCO4)cc(OC)c1O` had a Protein-DNA complex formation of 137%.

As to `COc1cc([C@@H]2c3cc4c(cc3[C@@H](Nc3cc([N+](=O)[O-])ccc3O)[C@H]3COC(=O)[C@H]23)OCO4)cc(OC)c1O`, the Protein-DNA complex formation came to 15%.

Consider `COc1cc([C@@H]2c3cc4c(cc3[C@@H](NCc3cccc([N+](=O)[O-])c3)[C@H]3COC(=O)[C@H]23)OCO4)cc(OC)c1O`, for which the Protein-DNA complex formation amounted to 130%.

In turn, `COc1cc([C@@H]2c3cc4c(cc3[C@@H](Nc3ccccn3)[C@H]3COC(=O)[C@H]23)OCO4)cc(OC)c1O` had a Protein-DNA complex formation of 97%.

As to `COc1cc([C@@H]2c3cc4c(cc3[C@@H](NCc3ccccc3[N+](=O)[O-])[C@H]3COC(=O)[C@H]23)OCO4)cc(OC)c1O`, the Protein-DNA complex formation turned out to be 144%.

Molecule `COc1cc([C@@H]2c3cc4c(cc3[C@@H](Nc3cccc(O)c3)[C@H]3COC(=O)[C@H]23)OCO4)cc(OC)c1O` came in with a Protein-DNA complex formation of 290%.

With `COc1cc([C@@H]2c3cc4c(cc3[C@@H](OC(=O)c3ccccc3)[C@H]3COC(=O)[C@H]23)OCO4)cc(OC)c1O`, the Protein-DNA complex formation came out at 94%.

Consider `COc1cc([C@@H]2c3cc4c(cc3[C@@H](Nc3cccc(Cl)c3)[C@H]3COC(=O)[C@H]23)OCO4)cc(OC)c1O`, for which the Protein-DNA complex formation worked out at 51%.

In turn, `COc1cc([C@@H]2c3cc4c(cc3[C@@H](Nc3ccc([N+](=O)[O-])cc3)[C@H]3COC(=O)[C@H]23)OCO4)cc(OC)c1O` had a Protein-DNA complex formation of 323%.

The molecule `COc1cc([C@@H]2c3cc4c(cc3[C@@H](NCCCO)[C@H]3COC(=O)[C@H]23)OCO4)cc(OC)c1O` had a Protein-DNA complex formation of 89.2%.

Molecule `COc1cc([C@@H]2c3cc4c(cc3[C@@H](NCc3ccc(C#N)cc3)[C@H]3COC(=O)[C@H]23)OCO4)cc(OC)c1O` registered a Protein-DNA complex formation of 284%.

`COc1cc([C@@H]2c3cc4c(cc3[C@@H](Nc3ccc(Br)cc3)[C@H]3COC(=O)[C@H]23)OCO4)cc(OC)c1O` registered a Protein-DNA complex formation of 179%.

The molecule `COc1cc([C@@H]2c3cc4c(cc3[C@@H](Nc3cnc5ccccc5c3)[C@H]3COC(=O)[C@H]23)OCO4)cc(OC)c1O` gave a Protein-DNA complex formation of 123%.

As to `COc1cc([C@@H]2c3cc4c(cc3[C@@H](Nc3ccc(I)cc3)[C@H]3COC(=O)[C@H]23)OCO4)cc(OC)c1O`, the Protein-DNA complex formation was 64%.

Molecule `COc1cc([C@@H]2c3cc4c(cc3[C@H](N)[C@H]3COC(=O)[C@H]23)OCO4)cc(OC)c1O` showed a Protein-DNA complex formation of 8%.

Turning to `COc1cc([C@@H]2c3cc4c(cc3[C@@H](Oc3ccc(F)cc3)[C@H]3COC(=O)[C@H]23)OCO4)cc(OC)c1O`, the Protein-DNA complex formation is 57%.

With `COc1cc([C@@H]2c3cc4c(cc3[C@@H](Nc3ccccc3F)[C@H]3COC(=O)[C@H]23)OCO4)cc(OC)c1O`, the Protein-DNA complex formation is 121%.

`COc1cc([C@@H]2c3cc4c(cc3[C@@H](Nc3cccc(CO)c3)[C@H]3COC(=O)[C@H]23)OCO4)cc(OC)c1O` came in with a Protein-DNA complex formation of 235%.

`COc1cc([C@@H]2c3cc4c(cc3[C@@H](NCc3ccccc3)[C@H]3COC(=O)[C@H]23)OCO4)cc(OC)c1O` came in with a Protein-DNA complex formation of 181%.

Turning to `C=CCN[C@@H]1c2cc3c(cc2[C@@H](c2cc(OC)c(O)c(OC)c2)[C@H]2C(=O)OC[C@@H]21)OCO3`, the Protein-DNA complex formation stood at 84.1%.

On to `COc1cc([C@@H]2c3cc4c(cc3[C@@H](NC(=O)c3cccc(N)c3)[C@H]3COC(=O)[C@H]23)OCO4)cc(OC)c1O`, for which the Protein-DNA complex formation was determined as 149%.

As to `COc1cc([C@@H]2c3cc4c(cc3[C@@H](N[C@@H](C)CO)[C@H]3COC(=O)[C@H]23)OCO4)cc(OC)c1O`, the Protein-DNA complex formation is 162%.

As to `COc1cc([C@@H]2c3cc4c(cc3[C@@H](NCc3cccc(F)c3)[C@H]3COC(=O)[C@H]23)OCO4)cc(OC)c1O`, the Protein-DNA complex formation stood at 216%.

Consider `COc1cc([C@@H]2c3cc4c(cc3[C@@H](Oc3ccc(O)cc3)[C@H]3COC(=O)[C@H]23)OCO4)cc(OC)c1O`, for which the Protein-DNA complex formation came out at 34%.

`COc1cc([C@@H]2c3cc4c(cc3[C@@H](NC[C@H](C)O)[C@H]3COC(=O)[C@H]23)OCO4)cc(OC)c1O` showed a Protein-DNA complex formation of 167%.

Consider `COc1cc([C@@H]2c3cc4c(cc3[C@@H](Nc3ccc(C(=O)O)cc3)[C@H]3COC(=O)[C@H]23)OCO4)cc(OC)c1O`, for which the Protein-DNA complex formation is 6.9% and 1.9%.

`COC(=O)c1cc(N[C@@H]2c3cc4c(cc3[C@@H](c3cc(OC)c(O)c(OC)c3)[C@H]3C(=O)OC[C@@H]32)OCO4)ccc1O` showed a Protein-DNA complex formation of 83%.

Regarding `CCOC(=O)c1ccccc1N[C@@H]1c2cc3c(cc2[C@@H](c2cc(OC)c(O)c(OC)c2)[C@H]2C(=O)OC[C@@H]21)OCO3`, the Protein-DNA complex formation is 4%.

In turn, `CCCN[C@@H]1c2cc3c(cc2[C@@H](c2cc(OC)c(O)c(OC)c2)[C@H]2C(=O)OC[C@@H]21)OCO3` returned a Protein-DNA complex formation of 69.7%.

For `COc1cc([C@@H]2c3cc4c(cc3[C@@H](NCc3ccccc3N)[C@H]3COC(=O)[C@H]23)OCO4)cc(OC)c1O`, the Protein-DNA complex formation amounted to 184%.

With `COc1cc([C@@H]2c3cc4c(cc3[C@H](O)[C@H]3COC(=O)[C@H]23)OCO4)cc(OC)c1O`, the Protein-DNA complex formation came out at 3.3%.

Molecule `COc1cc([C@@H]2c3cc4c(cc3[C@@H](Nc3ccccc3O)[C@H]3COC(=O)[C@H]23)OCO4)cc(OC)c1O` came in with a Protein-DNA complex formation of 151%.
